The record followed here is ChEMBL document CHEMBL3259751, “A rational design strategy of the novel topoisomerase II inhibitors for the synthesis of the 4-O-(2-pyrazinecarboxylic)-4'-demethylepipodophyllotoxin with antitumor activity by diminishing the relaxation reaction of topoisomerase II-DNA decatenation” (Bioorg Med Chem, 2014).

Each structure is given as a SMILES string. Activity calls are given as the source filed them. The calls are words filed in the database; no cut-off is given here.

The first series concerns HepG2. As to the kind of experiment: Cytotoxicity against human HepG2 cells after 48 hrs by MTT assay. It is filed as functional, cell-based.
Settings: not given
Summed up:
(§1)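 Cells seeded at 3500–13,000 per well. A549, HeLa and HepG2 were grown in DMEM and BGC-823 in RPMI 1640, each with 10% CS plus penicillin/streptomycin, at 37 °C and 5% CO₂. Drug exposure lasted 2 days, followed by MTT readout at A₄₉₂, with untreated controls at 0.6–0.8. IC50 was the concentration cutting absorbance by 50%, interpolated by sigmoidal nonlinear regression. Run in triplicate.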
On to `COc1cc([C@@H]2c3cc4c(cc3[C@@H](O[C@@H]3O[C@@H]5CO[C@@H](C)O[C@H]5[C@H](O)[C@H]3O)[C@H]3COC(=O)[C@H]23)OCO4)cc(OC)c1O` [ETOPOSIDE], for which the Activity entry was “Dose-dependent effect”.

Staying with this series, now noted: HepG2, 48 h.
`COc1cc([C@@H]2c3cc4c(cc3[C@@H](O[C@@H]3O[C@@H]5CO[C@@H](C)O[C@H]5[C@H](O)[C@H]3O)[C@H]3COC(=O)[C@H]23)OCO4)cc(OC)c1O` [ETOPOSIDE] yielded an IC50 of 15.3 µM.

In the next series the test system is HeLa. As to the kind of experiment: Cytotoxicity against human HeLa cells after 48 hrs by MTT assay. The class given is functional, cell-based.
Settings: not given
An outline of the steps:
as §1
On to `COc1cc([C@@H]2c3cc4c(cc3[C@@H](O[C@@H]3O[C@@H]5CO[C@@H](C)O[C@H]5[C@H](O)[C@H]3O)[C@H]3COC(=O)[C@H]23)OCO4)cc(OC)c1O` [ETOPOSIDE], for which the Activity entry was “Dose-dependent effect” and the IC50 was determined as 59.4 µM.

Test system in the next series: not listed separately
As to the kind of experiment: Octanol-water partition coefficient, log P of the compound. The class given is physicochemical.
Settings: not given
Summed up:
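Partitioning between 1-octanol and water. The compound concentration was measured in each phase, and logP was calculated as the log of the 1-octanol concentration over the water concentration. The water concentration was corrected by an index-error factor, Y = 2.555.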
Consider `COc1cc([C@@H]2c3cc4c(cc3[C@@H](O[C@@H]3O[C@@H]5CO[C@@H](C)O[C@H]5[C@H](O)[C@H]3O)[C@H]3COC(=O)[C@H]23)OCO4)cc(OC)c1O` [ETOPOSIDE], for which the logP turned out to be 0.52.

A further series relates to A549. As to the kind of experiment: Cytotoxicity against human A549 cells. It is filed as functional, cell-based.
Settings: not given
An outline of the steps: as §1
The compound `COc1cc([C@@H]2c3cc4c(cc3[C@@H](O[C@@H]3O[C@@H]5CO[C@@H](C)O[C@H]5[C@H](O)[C@H]3O)[C@H]3COC(=O)[C@H]23)OCO4)cc(OC)c1O` [ETOPOSIDE] returned an IC50 of 168 µM.

A further series deals with HepG2. As to the kind of experiment: Cytotoxicity against human HepG2 cells. The class given is functional, cell-based.
Settings: not given
Summed up:
as §1
As to `COc1cc([C@@H]2c3cc4c(cc3[C@@H](O[C@@H]3O[C@@H]5CO[C@@H](C)O[C@H]5[C@H](O)[C@H]3O)[C@H]3COC(=O)[C@H]23)OCO4)cc(OC)c1O` [ETOPOSIDE], the IC50 came out at 1.15 µM.

Test system in a further series: not listed separately
As to the kind of experiment: Cytotoxicity against human BGC823 cells. The class given is functional, cell-based. Conditions: BGC-823. Summed up: as §1
`COc1cc([C@@H]2c3cc4c(cc3[C@@H](O[C@@H]3O[C@@H]5CO[C@@H](C)O[C@H]5[C@H](O)[C@H]3O)[C@H]3COC(=O)[C@H]23)OCO4)cc(OC)c1O` [ETOPOSIDE]: 25.7 µM corresponded to half-maximal inhibition (IC50).

In another series the target is DNA topoisomerase 2-alpha (Homo sapiens) (UniProt P11388). As to the kind of experiment: Inhibition of human DNA topoisomerase-2 using kDNA as substrate assessed as inhibition of DNA relaxation at 1 to 10 uM after 60 mins by agarose gel electrophoresis.
Chain of DNA topoisomerase 2-alpha (Homo sapiens) (P11388 whole entry): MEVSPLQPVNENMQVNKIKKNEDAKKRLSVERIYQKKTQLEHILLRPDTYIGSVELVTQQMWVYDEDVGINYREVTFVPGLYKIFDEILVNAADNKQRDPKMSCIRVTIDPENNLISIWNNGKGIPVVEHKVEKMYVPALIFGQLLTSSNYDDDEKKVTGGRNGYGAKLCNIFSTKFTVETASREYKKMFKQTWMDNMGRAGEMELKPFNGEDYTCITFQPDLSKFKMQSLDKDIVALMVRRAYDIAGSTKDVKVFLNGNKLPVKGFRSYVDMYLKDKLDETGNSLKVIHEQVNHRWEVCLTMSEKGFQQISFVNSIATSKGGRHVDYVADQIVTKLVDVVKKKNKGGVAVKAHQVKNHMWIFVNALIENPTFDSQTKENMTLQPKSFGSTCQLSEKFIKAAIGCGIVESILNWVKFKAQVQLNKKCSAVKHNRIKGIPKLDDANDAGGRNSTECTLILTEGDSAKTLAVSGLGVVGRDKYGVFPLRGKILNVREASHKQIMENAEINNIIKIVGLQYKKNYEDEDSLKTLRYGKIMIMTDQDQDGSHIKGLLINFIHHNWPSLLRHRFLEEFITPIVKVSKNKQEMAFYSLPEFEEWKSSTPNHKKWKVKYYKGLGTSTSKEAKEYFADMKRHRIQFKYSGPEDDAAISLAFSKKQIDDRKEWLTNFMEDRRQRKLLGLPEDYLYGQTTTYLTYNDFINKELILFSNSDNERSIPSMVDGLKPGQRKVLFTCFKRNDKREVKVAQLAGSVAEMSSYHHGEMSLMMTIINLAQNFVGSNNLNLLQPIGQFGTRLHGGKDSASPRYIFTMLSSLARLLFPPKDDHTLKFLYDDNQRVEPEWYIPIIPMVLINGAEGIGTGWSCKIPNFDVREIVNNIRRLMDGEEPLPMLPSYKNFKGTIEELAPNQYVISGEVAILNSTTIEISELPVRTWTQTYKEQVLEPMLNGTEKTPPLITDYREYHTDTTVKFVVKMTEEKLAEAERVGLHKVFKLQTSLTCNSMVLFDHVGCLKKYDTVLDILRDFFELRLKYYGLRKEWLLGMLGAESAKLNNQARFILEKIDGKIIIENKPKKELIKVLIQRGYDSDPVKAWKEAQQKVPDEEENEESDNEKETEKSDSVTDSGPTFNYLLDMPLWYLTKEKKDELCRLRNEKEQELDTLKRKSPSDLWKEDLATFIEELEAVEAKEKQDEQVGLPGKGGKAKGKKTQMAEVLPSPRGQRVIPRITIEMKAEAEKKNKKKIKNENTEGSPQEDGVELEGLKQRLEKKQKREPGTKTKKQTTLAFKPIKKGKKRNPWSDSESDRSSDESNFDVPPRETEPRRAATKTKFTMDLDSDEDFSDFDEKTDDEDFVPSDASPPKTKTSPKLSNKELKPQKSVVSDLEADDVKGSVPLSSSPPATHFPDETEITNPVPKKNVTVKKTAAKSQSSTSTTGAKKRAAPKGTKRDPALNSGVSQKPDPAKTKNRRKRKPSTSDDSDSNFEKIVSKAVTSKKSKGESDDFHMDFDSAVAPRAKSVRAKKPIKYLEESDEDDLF
Settings: not given
Take `COc1cc([C@@H]2c3cc4c(cc3[C@@H](O[C@@H]3O[C@@H]5CO[C@@H](C)O[C@H]5[C@H](O)[C@H]3O)[C@H]3COC(=O)[C@H]23)OCO4)cc(OC)c1O` [ETOPOSIDE]: the inhibition entry is “Active”.

A further series concerns A549. The experiment in a line: Cytotoxicity against human A549 cells after 48 hrs by MTT assay. The class given is functional, cell-based.
Settings: not given
Summed up: as §1
For `COc1cc([C@@H]2c3cc4c(cc3[C@@H](O[C@@H]3O[C@@H]5CO[C@@H](C)O[C@H]5[C@H](O)[C@H]3O)[C@H]3COC(=O)[C@H]23)OCO4)cc(OC)c1O` [ETOPOSIDE], the Activity entry was “Dose-dependent effect”.

Staying with this series, now noted: A549, 48 h.
The compound `COc1cc([C@@H]2c3cc4c(cc3[C@@H](O[C@@H]3O[C@@H]5CO[C@@H](C)O[C@H]5[C@H](O)[C@H]3O)[C@H]3COC(=O)[C@H]23)OCO4)cc(OC)c1O` [ETOPOSIDE] came in with an IC50 of 67.2 µM.

Test system in a further series: not listed separately
As to the kind of experiment: Cytotoxicity against human HL-7702 cells after 48 hrs by MTT assay. It is filed as cell-based, L02. Conditions: Homo sapiens, L02, 48 h.
In the case of `COc1cc([C@@H]2c3cc4c(cc3[C@@H](O[C@@H]3O[C@@H]5CO[C@@H](C)O[C@H]5[C@H](O)[C@H]3O)[C@H]3COC(=O)[C@H]23)OCO4)cc(OC)c1O` [ETOPOSIDE], the IC50 is 24.6 µM.

The series is the same for the next values; noted with them: human, l02, 48 h.
As to `COc1cc([C@@H]2c3cc4c(cc3[C@@H](O[C@@H]3O[C@@H]5CO[C@@H](C)O[C@H]5[C@H](O)[C@H]3O)[C@H]3COC(=O)[C@H]23)OCO4)cc(OC)c1O` [ETOPOSIDE], the Activity result is given as “Dose-dependent effect”.

Test system in the next series: not listed separately
The experiment in a line: (§2) Cytotoxicity against human BGC823 cells after 48 hrs by MTT assay. It is filed as functional, cell-based. Conditions: BGC-823, 48 h. Summed up:
as §1
`COc1cc([C@@H]2c3cc4c(cc3[C@@H](O[C@@H]3O[C@@H]5CO[C@@H](C)O[C@H]5[C@H](O)[C@H]3O)[C@H]3COC(=O)[C@H]23)OCO4)cc(OC)c1O` [ETOPOSIDE] yielded a half-inhibitory concentration (IC50) of 30.7 µM.

The test system of the next series is BGC-823. Described as §2. The class given is functional, cell-based.
Settings: not given
Summed up:
as §1
As to `COc1cc([C@@H]2c3cc4c(cc3[C@@H](O[C@@H]3O[C@@H]5CO[C@@H](C)O[C@H]5[C@H](O)[C@H]3O)[C@H]3COC(=O)[C@H]23)OCO4)cc(OC)c1O` [ETOPOSIDE], the Activity result was “Dose-dependent effect”.
